Screening results deposited in PubChem BioAssay by several laboratories.
Rows were chosen to be rich in hits. Some 2.1% of all compounds tested hit in one or more screens of this group.
ABCB1 inh – blocks JC-1 efflux by human ABCB1 transporter | AID 1326 | 190,000 compounds, 0.067% hits | inhibition, % at 6.6 µM | CCRF-Adr cells, flow cytometry; in the data active = inhibition above about 40%;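 also: 0% = vehicle and 100% = reference inhibitor; higher value means more JC-1 retained so stronger ABCB1 efflux block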
Arbovirus anti – antivirals against arbovirus infection; arbovirus infection cell-based antiviral screen; inhibition, % at 10 µM; 200,000 compounds, 0.37% hits; AID 1251; in the data active = inhibition above about 30%
ABCG2 inh – blocks JC-1 efflux by human ABCG2 transporter. Q9UNQ0. IgMXP3 cells, flow cytometry. inhibition, % at 6.6 µM. 190,000 compounds, 0.1% hits. AID 1325;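 active = inhibition above 80%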;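 also: 0% = DMSO and 100% = nicardipine control wells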
Target sequence (Q9UNQ0 whole entry, looked up): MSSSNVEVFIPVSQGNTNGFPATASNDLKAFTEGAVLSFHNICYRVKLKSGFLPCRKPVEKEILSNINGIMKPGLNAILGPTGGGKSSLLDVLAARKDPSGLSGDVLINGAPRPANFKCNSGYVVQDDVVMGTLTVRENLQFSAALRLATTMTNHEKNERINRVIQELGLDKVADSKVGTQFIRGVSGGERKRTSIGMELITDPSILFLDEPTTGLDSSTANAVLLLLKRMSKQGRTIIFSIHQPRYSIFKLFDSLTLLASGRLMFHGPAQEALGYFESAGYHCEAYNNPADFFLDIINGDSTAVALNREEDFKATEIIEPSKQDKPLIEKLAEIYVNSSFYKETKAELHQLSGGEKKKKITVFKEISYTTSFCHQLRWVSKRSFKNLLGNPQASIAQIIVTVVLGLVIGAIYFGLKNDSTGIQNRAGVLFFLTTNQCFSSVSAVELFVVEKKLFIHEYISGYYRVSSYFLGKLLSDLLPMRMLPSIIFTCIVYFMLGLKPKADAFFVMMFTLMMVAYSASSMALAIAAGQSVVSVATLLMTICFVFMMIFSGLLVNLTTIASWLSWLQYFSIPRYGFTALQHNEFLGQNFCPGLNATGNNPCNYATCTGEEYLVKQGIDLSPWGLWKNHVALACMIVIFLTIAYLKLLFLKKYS
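test system = two drug-resistant human cell lines, ABCG2 and ABCB1 | amount = 3 million cells/mL final, two lines in 1:1 ratio | reagent = JC-1 transporter substrate | doses = one concentration, 6.6 µM final | incubation = 10 min at 25 °C | signal = flow cytometric JC-1 green MFI at 530 nm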
MT stabilizer – stabilizes microtubules in HeLa cells. HeLa tubulin immunostaining HCS, 24 h; share of cells brighter than vehicle mean+2SD. % tubulin-high responders, % at 10 µM. 200,000 compounds, 0.83% hits;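 active = plate Z-score above 3 for both tubulin-high and condensed-nucleus cell shares, with cell loss under 80%, at 10 µM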;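 also: anti alpha tubulin signal scored within the nucleus-defined area of each cell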
Autophagy mod – alters autophagy in cells | 190,000 compounds, 0.98% hits | MEF GFP-LC3 puncta imaging; test concentration mostly 10 µM | calls only at 10 µM (by protocol);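 active = percentage of spot-positive cells more than 3 SD above its plate mean, without a fluorescence outlier flag or 80% toxicity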;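 also: spot-positive cell cutoff set from DMSO-treated cells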
b-catenin transl – alters nuclear translocation of beta-catenin in HeLa cells. immunofluorescence imaging. nuclear translocation activity, % at 5 µM. 190,000 compounds, 0.3% hits. AID 1665;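 active = nuclear translocation activity above 50% at 5 µM, with a well cell count of 50 or more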;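 also: per-cell ratio of nuclear to cytoplasmic median beta-catenin stain intensity; plate controls were DMSO negative control for no effect and GSK-3 inhibitor IX positive control for full effect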
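Technique: fluorescence imaging of beta-catenin antibody stain plus DAPI / Material: human HeLa cell line / Incubation: compound treatment 24 h, 37°C, 5% CO2 / Read-out basis: % activation of per-cell nuclear versus cytoplasmic median beta-catenin signal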
Numbers without * were called inactive; i = inactive; . = no result given; + = active, no number.

SMILES	ABCB1 inh	Arbovirus anti	ABCG2 inh	MT stabilizer	Autophagy mod	b-catenin transl
Cc1c(Cc2ccccc2)sc(/N=C/c2ccc3ccccc3c2)c1C(N)=O	0	-1	-4	19*	i	101*
CCNC(=S)NS(=O)(=O)c1ccc(C)cc1	0	1	-1	2	i	-1
Cc1ccc(Nc2c(-c3cccnc3)nc3ccc(Br)cn23)cc1	0	-1	0	1	+	0
COc1ccc(C2CC(=O)C3=C(C2)NC(C)=C(C#N)C3c2ccc(N(C)C)cc2)cc1 (stereo not given)	2	0	6	2	+	-1
Cc1ccc(C(=O)Nc2ncc(Cc3ccccc3)s2)o1	0	-24	36	2	i	2
COc1ccccc1C(C)NC(=O)c1ccc(C)o1 (stereo not given)	0	-2	4	44*	i	.
c1ccc2sc(N3CCN(Cc4nnnn4CC4CCCO4)CC3)nc2c1 (stereo not given)	0	3	4	3	i	-3
COC(=O)C1=C(C(=O)OC)SC(=C2C(=S)C(C)(C)N(C(=O)C(C)C)c3ccccc32)S1	0	-9	0	2	i	-5
COc1ccc(S(=O)(=O)Nc2nc3ccccc3nc2NCC2CCCO2)cc1 (stereo not given)	.	.	.	.	.	1
COC(=O)COc1ccc(-c2nn(C)c(=O)c3ccccc23)cc1	0	7	4	14	i	.
CCSc1nnc(NC(=O)c2cccc(OCc3c(C)noc3C)c2)s1	0	-4	0	3	i	5
O=C(N/N=C/c1ccc2c(c1)OCO2)c1ccc2ccccc2n1	-1	-27	-1	4	i	2
COc1cc2c(cc1NC(=O)CN1C(=O)NC3(CCc4ccccc43)C1=O)oc1ccccc12 (stereo not given)	3	-7	13	42	i	0
CCCC(=O)N1c2ccccc2C(=C2SC(C(=O)OC)=C(C(=O)OC)S2)C(=S)C1(C)C	0	-11	3	42*	i	-1
OC(CNCC1(N2CCCCC2)CCCCC1)COc1ccc(Cl)cc1Cl (stereo not given)	0	30*	1	3	i	0
CCC(C)NCCCOc1c(C)cc(C)cc1Br (stereo not given)	1	-15	2	2	i	2
CC(C)C(NC(=O)CN(c1cccc(F)c1)S(C)(=O)=O)C(C)C	0	-2	-1	4	i	-3
CC(C)Cn1cc(C(=O)NC2CCN(Cc3ccccc3)CC2)c2c3ccccc3n(C)c2c1=O	3	2	3	5	i	0
CC(C)(C)C(=O)/C(=C\c1ccc([N+](=O)[O-])cc1)n1cncn1	1	-38	6	10	+	0
CSc1nnc(C)c(/C=C/Nc2ccc(F)cc2F)n1	6	-7	14	6	i	2
Cc1cc(NCCN2CCOCC2)n2nc(C)c(-c3ccc(Cl)cc3)c2n1	1	-6	3	3	+	0
CCc1ccccc1NC(=O)Cn1nnc(C(=O)NCc2cccs2)c1N	0	-20	1	30*	i	1
CCCCNC(=O)C1CCN(C/C(C)=C/c2ccccc2)CC1	1	-7	1	4	i	0
O=C(CCCN1C(=O)c2ccccc2C1=O)NC1=NCCS1	0	-1	3	2	+	0
Cc1nn(C(C)C)c(C)c1CN1CCCC(CCC(=O)NCc2ccccc2F)C1 (stereo not given)	2	4	3	4	i	-3
SMILES	ABCB1 inh	Arbovirus anti	ABCG2 inh	MT stabilizer	Autophagy mod	b-catenin transl
COc1ccc(/C=C/C(=O)Nc2cc(C(F)(F)F)ccc2Cl)cc1OC	0	32*	2	3	i	-2
COc1ccc(C2C(C(=O)Nc3cc(OC)c(OC)c(OC)c3)c3ccccc3C(=O)N2C)cc1 (stereo not given)	1	-11	8	21	i	73*
CCCS(=O)(=O)N1CCN(Cc2ccccc2OCC)CC1	0	-1	-2	2	i	-5
CN(C)C=Nc1nonc1-c1ccccc1	.	.	.	.	.	-2
CN(C)/N=C/C=C1\CCC/C(=C\c2ccc(F)c(F)c2)C1=O	0	4	11	5	+	3
CCOC(=O)c1[nH]c(C)c(C(=O)OC(C)C(=O)Nc2ncc(Cl)cc2Cl)c1C (stereo not given)	1	-14	4	42*	i	0
